Reference: publication PMC3330681 (Scientific Reports, 2012)

Assays:
Type in all cases: cell-based
GPR35 [1] = biological target: T1, GPR35 (Homo sapiens, UniProt Q9HC97); assay: Dynamic mass redistribution; details: for DMR signal in DMR agonism profiling (in words): doses up to 1 mM
GPR35 [2] = biological target: T1, GPR35; assay: Tango β-arrestin translocation gene reporter assay in U2OS-GPR35-bla cells; details: for Efficacy Tango (maximal response): normalized to maximal response of zaprinast within the same plate
GPR35 [3] = biological target: T1, GPR35; assay: Receptor internalization assay; details: HT-29, 1 hr; 50 μM gentisate, 2 mM L-DOPA, 50 μM DHICA, 500 μM DOPAC, 5 μM reverse T3, 200 μM T4, 50 μM 3-nitrotyrosine
Procedure, shortened: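 HT-29 cells (McCoy's 5a, 10% FBS, 37°C/5% CO2) were seeded on chamber slides at 10,000 cells/well for 24 hrs, then given a test compound at a fixed dose or DMSO vehicle for 1 hr at 37°C. Cells were fixed in 4% formaldehyde, permeabilized, and stained with intracellular-domain anti-GPR35 (1:500, 24 hrs) and an Alexa Fluor 594 secondary. Confocal imaging followed.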

GPR35 [4] = biological target: T1, GPR35; assay: DMR antagonist assay: SPB05142 blocking the agonist-induced DMR in HT-29 cells; details: for DMR of the agonist in the presence of 64 μM SPB05142: HT-29 cells
Procedure, shortened: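 HT-29 cells in McCoy's 5a with 10% FBS were grown overnight to confluence on resonant waveguide biosensor plates, washed into HBSS and equilibrated 1 hr at 26°C. GPR35 antagonist pretreatment lasted 1 hr, then baseline, then agonist at a fixed dose. DMR was recorded for about 1 hr and background-corrected.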

[5] = DMR agonism, HT-29 cells, maximal DMR amplitude within 1 hr
[6] = U2OS-GPR35-bla cells, β-arrestin translocation

T1 sequence (Q9HC97 whole entry): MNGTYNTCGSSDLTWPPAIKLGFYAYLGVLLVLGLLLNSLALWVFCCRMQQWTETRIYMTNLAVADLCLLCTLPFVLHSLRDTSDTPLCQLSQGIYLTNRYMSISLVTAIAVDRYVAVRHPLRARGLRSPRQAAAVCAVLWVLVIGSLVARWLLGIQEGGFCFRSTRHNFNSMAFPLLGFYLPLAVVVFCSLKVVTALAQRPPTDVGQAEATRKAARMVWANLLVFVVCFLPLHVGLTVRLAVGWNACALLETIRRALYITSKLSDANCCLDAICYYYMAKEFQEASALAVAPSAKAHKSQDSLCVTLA

Row | SMILES | EC50 DMR (GPR35 [1]; [5]) | EC50 Tango (GPR35 [2]; [6]) | EC50 (GPR35 [1]) | Efficacy DMR (maximal response) (GPR35 [1]; HT-29 cells) | DMR signal in DMR agonism profiling (in words) (GPR35 [1]; HT-29 cells) | EC50 (GPR35 [2]) | Efficacy Tango (maximal response) (GPR35 [2]; U2OS-GPR35-bla cells) | further results
1 | NC(Cc1ccccc1)C(=O)O (racemic) [DL-Phenylalanine, DL-phenylalanine] | Inactive | Inactive |  |  |  |  |  | 
2 | NC(Cc1ccc(O)cc1)C(=O)O (racemic) [DL-Tyrosine, DL-tyrosine] | Inactive | Inactive |  |  |  |  |  | 
3 | N[C@@H](Cc1cc(I)c(O)c(I)c1)C(=O)O [3,5-Diiodo-L-tyrosine, 3,5-diiodo-L-tyrosine] |  | Inactive | 304 ± 45 µM | 254±19 pm | clear dose-dependent DMR |  |  | 
4 | N[C@@H](Cc1ccc(O)c(I)c1)C(=O)O [3-Iodo-L-tyrosine, 3-iodo-L-tyrosine] |  | Inactive | > 500 µM | >50 pm |  |  |  | DMR signal at 1 mM (in words) (GPR35 [1]; HT-29 cells, 1 mM): small but detectable DMR
5 | COc1cc(CCN)ccc1O [3-Methoxytyramine, 3-methoxytyramine] | Inactive | Inactive |  |  |  |  |  | 
6 | N[C@@H](Cc1ccc(O)c([N+](=O)[O-])c1)C(=O)O [3-Nitro-L-tyrosine, 3-nitro-L-tyrosine] |  |  | 142 ± 27 µM | 330±13 pm | robust DMR signal | > 500 µM | >20 % Zaprinast | Activity in Tango β-arrestin translocation assay (in words) (GPR35 [2]; U2OS-GPR35-bla cells): able to result in β-arrestin translocation
7 | O=C(O)Cc1ccc(O)cc1 [4-Hydroxyphenylacetate, 4-hydroxyphenylacetate] | Inactive | Inactive |  |  |  |  |  | 
8 | O=C([O-])c1cc(=O)c2c(OCC(O)COc3cccc4oc(C(=O)[O-])cc(=O)c34)cccc2o1.[Na+].[Na+] [Cromolyn disodium, reference compound] |  |  |  | 252±16 pm |  |  | 97 % Zaprinast | EC50 (GPR35 [1]; read-out: EC50 DMR, DMR agonism, HT-29 cells, maximal DMR amplitude within 1 hr): 0.52 ± 0.04 µM; EC50 (GPR35 [2]; read-out: EC50 Tango, U2OS-GPR35-bla cells, β-arrestin translocation): 9.67 ± 0.71 µM
9 | O=C(O)c1cc2cc(O)c(O)cc2[nH]1 [DHICA, 5,6-dihydroxyindole-2-carboxylic acid] |  |  | 24.2 ± 2.7 µM | 310±11 pm | clear dose-dependent and saturable DMR | 22.9 ± 1.6 µM | 75 % Zaprinast | GPR35 internalization (GPR35 [3]): obvious internalization; Activity in Tango β-arrestin translocation assay (in words) (GPR35 [2]; U2OS-GPR35-bla cells): robust FRET signal
10 | OCC(O)c1ccc(O)c(O)c1 (stereo not drawn) [DHPG, 3,4-dihydroxyphenylglycol] |  |  | 239 ± 37 µM | 310±12 pm | active | 563 ± 67 µM | 18 % Zaprinast | DMR of the agonist in the presence of 64 μM SPB05142 (GPR35 [4]): residual DMR signal
11 | O=C(O)Cc1ccc(O)c(O)c1 [DOPAC, 3,4-Dihydroxyphenylacetic acid] |  |  | > 500 µM | >200 pm | active | 106 ± 7 µM | 44 % Zaprinast | DMR of the agonist in the presence of 64 μM SPB05142 (GPR35 [4]): residual DMR signal; GPR35 internalization (GPR35 [3]): obvious internalization
12 | O=C(O)CCc1ccc(O)c(O)c1 [Dihydrocaffeic acid, 3-(3,4-dihydroxyphenyl)propionic acid] |  |  | 342 ± 41 µM | 293±12 pm | active | 186 ± 21 µM | 46 % Zaprinast | DMR of the agonist in the presence of 64 μM SPB05142 (GPR35 [4]): residual DMR signal
13 | CCOC(=O)Cc1ccc(O)c(OC)c1 [Ethyl homovanillate, ethyl homovanillate] | Inactive |  |  |  |  |  |  | 
14 | COc1cc(CC(=O)O)ccc1O [Homovanillic acid, homovanillic acid] | Inactive | Inactive |  |  |  |  |  | 
15 | O=C(O)c1cc(=O)c2ccccc2[nH]1 [Kynurenic acid, reference compound] |  |  |  | 203±13 pm |  | > 500 µM | >60 % Zaprinast | 
16 | N[C@@H](Cc1ccc(O)c(O)c1)C(=O)O [L-DOPA, 3,4-dihydroxy-L-phenylalanine, reference compound] |  | Inactive | > 500 µM | Off-target | did not reach a saturated level up to 1 mM |  |  | GPR35 internalization (GPR35 [3]): obvious internalization
17 | N[C@@H](Cc1ccccc1)C(=O)O [L-Phenylalanine, L-phenylalanine] | Inactive | Inactive |  |  |  |  |  | 
18 | N[C@@H](Cc1cc(I)c(Oc2cc(I)c(O)c(I)c2)c(I)c1)C(=O)O [L-Thyroxine (T4), L-thyroxine, reference compound] |  |  | > 500 µM | >100 pm |  | > 500 µM | >20 % Zaprinast | 
19 | N[C@@H](Cc1ccc(O)cc1)C(=O)O [L-Tyrosine, L-tyrosine] | Inactive | Inactive |  |  |  |  |  | 
20 | O=C(O)c1cccnc1Nc1cccc(C(F)(F)F)c1 [Niflumic acid, reference compound] |  |  |  | 223±11 pm |  |  | 39 % Zaprinast | 
21 | N[C@@H](Cc1ccc(Oc2cc(I)c(O)c(I)c2)c(I)c1)C(=O)O [Reverse T3, 3,3′,5′-triiodothyronine] |  |  | 5.89 ± 0.39 µM | 276±12 pm | clear dose-dependent DMR | 108 ± 9 µM | 108 % Zaprinast | GPR35 internalization (GPR35 [3]): obvious internalization; Activity in Tango β-arrestin translocation assay (in words) (GPR35 [2]; U2OS-GPR35-bla cells): full agonist
22 | O=C(/C=C/c1ccc(O)c(O)c1)O[C@H](Cc1ccc(O)c(O)c1)C(=O)O [Rosmarinate, rosmarinate] |  |  | 29.4 ± 2.7 µM | 320±11 pm | active | 169 ± 17 µM | 63 % Zaprinast | 
23 | COC(=O)c1cnn(-c2ccc(F)cc2F)c1C=NNC(=S)NC(C)(C)C [SPB05142, methyl-5-[(tert-butylcarbamothioylhydrazinylidene)-methyl]-1-(2,4-difluorophenyl)-pyrazole-4-carboxylate, reference compound] |  |  |  |  | little or no DMR signal |  |  | Inhibition by SPB05142 of the DMR of DOPA (GPR35 [4]; HT-29, agonist at EC50 to EC80): partially inhibited; Inhibition by SPB05142 of the DMR arising from all other eleven agonists (GPR35 [4]; HT-29, each agonist at EC50 to EC80): dose-dependently inhibited; IC50 Antagonist (SPB05142 to block the DMR of the agonist) (GPR35 [4]; against homogentisate, HT-29): No inhibition; Activity in Tango β-arrestin translocation assay (in words) (GPR35 [2]; U2OS-GPR35-bla cells): inactive
24 | O=C([O-])/C=C/C(=O)[O-].[Na+].[Na+] [Sodium fumarate, sodium fumarate] | Inactive | Inactive |  |  |  |  |  | 
25 | CCCOc1ccccc1-c1nc2nn[nH]c2c(=O)[nH]1 [Zaprinast, reference compound] |  |  |  | 250±17 pm |  |  | 100 % Zaprinast | 
26 | C[C@](N)(Cc1ccc(O)c(O)c1)C(=O)O [α-methyl-L-DOPA, reference compound] | Inactive | Inactive |  |  |  |  |  | 
